Screening results (PubChem BioAssay)
This is a sample that favours compounds with a hit; in the whole collection about 2.9% have one here.
core dimer inh: inhibitors of HCV core protein dimerization, primary screen, biochemical, TR-FRET, high-throughput. inhibition, % at 5 µM. 300,000 compounds, 0.33% hits. TR-FRET GST/Flag-core106 dimerization, 1536-well. AID 1899, 2009;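 active = inhibition above the mean of all tested compounds plus 3 SD, set per screening campaign, cut at about 45% in these data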
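Material: GST/Flag-tagged HCV core106 proteins. Incubation: 4 h, 22.5 °C incubation. Read-out basis: inhibition (%) from 671 over 617 nm ratio. Measured by: TR-FRET, excitation 340 nm, emission 617 and 671 nm.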
A3G deaminase: APOBEC3G DNA deaminase inhibitors, primary screen, biochemical, fluorescence, single-stranded DNA substrate, uHTS; DNA dC->dU-editing enzyme APOBEC-3G (Homo sapiens), Q9HC16; recombinant A3G, ssDNA deamination FAM/TAMRA fluorescence; inhibition, % at 20 µM; 330,000 compounds, 0.28% hits; AID 493012, 2011;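 active = inhibition of at least 40% at 20 µM, with no more than 30% in the related APOBEC3A deaminase screen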
APOBEC3A inh: APOBEC3A ssDNA deaminase inhibitors, primary screen, selectivity assay for APOBEC3G inhibitor project, biochemical, FAM/TAMRA oligo cleavage fluorescence; DNA dC->dU-editing enzyme APOBEC-3A (Homo sapiens), P31941; recombinant A3A, FAM/TAMRA ssDNA deamination fluorescence; inhibition, % at 20 µM; 330,000 compounds, 0.41% hits; AID 493011, 2011;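 active = at least 40% inhibition at 20 µM here, with at most 30% in a related deaminase screen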
Target sequence (P31941 whole entry, looked up): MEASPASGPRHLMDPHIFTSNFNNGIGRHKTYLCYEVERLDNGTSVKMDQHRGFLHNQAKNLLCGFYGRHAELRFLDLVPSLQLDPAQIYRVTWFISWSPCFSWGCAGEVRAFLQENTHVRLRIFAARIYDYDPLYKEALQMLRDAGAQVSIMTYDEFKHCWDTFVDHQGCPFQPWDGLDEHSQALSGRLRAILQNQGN
NS3 helicase inh: inhibitors of HCV NS3 helicase, primary screen, biochemical, Cy5 molecular beacon fluorescence | 290,000 compounds, 0.56% hits | AID 1800, 2009 | inhibition, % at 10.9 µM | NS3 helicase DNA unwinding | Hepatitis C virus NS3 helicase;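 active = inhibition above the mean of all tested compounds plus 3 SD, set per campaign, cut at about 35% in these data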
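Assay system: hepatitis C virus NS3 helicase domain fragment enzyme. Also added: annealed dual-labelled DNA beacon duplex, ATP-started. Timing: 1 h reaction at 25 °C, ATP-initiated. Technique: Cy5 fluorescence at 0 and 60 min, beacon hairpin quenching. Evaluation: % inhibition of unwinding. Replication: one well per compound.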
PRMT1 FP inh: PRMT1 methyltransferase inhibitors, primary screen, biochemical, fluorescence polarization. Protein arginine N-methyltransferase 1 (Homo sapiens), Q99873. recombinant PRMT1, activity-based probe fluorescence polarization. inhibition, % at 2.79 µM. 370,000 compounds, 1.3% hits. AID 652257, 2013;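 active = inhibition above about 21% made by adding two undisclosed values, limit read from the data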
ABHD5-PLIN5 inh: ABHD5-PLIN5 interaction inhibitors, primary screen, cell lysate, split luciferase complementation, luminescence; AID 602281, 2012; 360,000 compounds, 0.78% hits; inhibition, % at 4 µM; Split G. princeps luciferase complementation, 4 h;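 active = inhibition above the mean inhibition across every tested compound plus 3 SD, cut at about 22% in these data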
A3A conf: APOBEC3A deaminase inhibitors, retest, confirmation, selectivity assay for APOBEC3G inhibitor project, biochemical, single concentration, fluorescence readout | shares compounds with APOBEC3A inh | recombinant A3A, ssDNA deaminase UDG fluorescence assay | inhibition, % at 20 µM | 1,400 compounds, 63% hits;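 active = inhibition reaching a set limit, 80% of the first screen's cutoff, at 20 µM in any replicate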
UDG ctr A3A: E. coli UDG inhibitors, confirmation, counter-screen for APOBEC3A inhibitor project, biochemical, single concentration, fluorescence, FAM/TAMRA oligo; shares compounds with APOBEC3A inh; 1,000 tested, under 10 active; UDG counterscreen, FAM/TAMRA uracil oligo fluorescence; inhibition, % at 20 µM; call rule not given here
Of the large screens only hits and unclear results are named; the others gave an inactive call (follow-up assays come after a bar, where shown).

COc1cc(/C=C/c2cc[n+](C)cc2)ccc1OCC(=O)Nc1ccccc1	APOBEC3A inh 66 | A3A conf 79 | UDG ctr A3A inactive
C/C(CC(=O)NCc1ccco1)=N\NC(=O)c1ccc([N+](=O)[O-])cc1Cl	none
Cc1ccc(C(c2c(O)nc3n(c2=O)CCS3)c2c(O)nc3n(c2=O)CCS3)cc1	APOBEC3A inh 53 | A3A conf inactive | UDG ctr A3A inactive
O=C(NCc1nnc(SCC(=O)N2CCCCC2)o1)c1ccc(F)cc1	none
CCOc1ccc(NC(=O)CC2C(=O)N(c3ccccc3)C(=O)N2CCc2cccs2)cc1 (stereo not drawn)	APOBEC3A inh 72 | A3A conf inactive | UDG ctr A3A inactive
CCCCCCCC[n+]1c(C)n(-c2ccccc2)c2ccc(NC(C)=O)cc21	APOBEC3A inh 41.6 | A3A conf 69.9 | UDG ctr A3A inactive
Cc1ccc(CNC(=O)CSc2nc3ccsc3c(=O)n2Cc2ccccn2)cc1	none
CCOC(=O)C1(C)CCN1C(=O)c1cc(F)ccc1C (stereo not drawn)	none (no result: core dimer inh, A3G deaminase, APOBEC3A inh, NS3 helicase inh)
Cc1c(N)c(C(C)(C)C)cc(C(C)(C)C)c1[N+](=O)[O-]	none
O=C(/C=C/c1ccco1)N1CCN(S(=O)(=O)c2cccc([N+](=O)[O-])c2)CC1	APOBEC3A inh 65 (no result: core dimer inh, NS3 helicase inh) | A3A conf 62 | UDG ctr A3A inactive
O=C(/C=C/c1ccco1)Nc1scc(-c2ccccc2)c1C(=O)O	APOBEC3A inh 59.3 | A3A conf 68.8 | UDG ctr A3A inactive
Cn1c(SCC(=O)N2CCOCC2)nnc1-c1ccccc1	APOBEC3A inh 54 | A3A conf inactive
COc1ccc(N2CC(C(=O)Nc3ccc(S(=O)(=O)N4CCOCC4)cc3)CC2=O)cc1 (stereo not drawn)	APOBEC3A inh 48 | A3A conf inactive
O=C(/C=C/c1ccccc1)OCCCCN=C1NS(=O)(=O)c2ccccc21	APOBEC3A inh 83.1 | A3A conf inactive
COc1ccc(CCn2c(C)cc(C(=O)CSc3nnc(N)s3)c2C)cc1	APOBEC3A inh 43.7 (no result: PRMT1 FP inh) | A3A conf inactive | UDG ctr A3A inactive
CC(OC(=O)CCCN=C1NS(=O)(=O)c2ccccc21)C(=O)NC1CCCCC1C (stereo not drawn)	APOBEC3A inh 51 | A3A conf inactive
CCOC(=O)c1sc(N2C(=O)C(O)=C(C(=O)c3ccco3)C2c2ccc(C)o2)nc1C (stereo not drawn)	none
CCOC(=O)COc1ccc(Br)cc1/C=C1\SC(N)=NC1=O	APOBEC3A inh 53 | A3A conf 50 | UDG ctr A3A inactive
Cc1cc(C)c(C)c(S(=O)(=O)N2CCC(C(=O)Nc3ccc(S(=O)(=O)N4CCOCC4)cc3)CC2)c1C	APOBEC3A inh 41 | A3A conf inactive
COc1ccc(OCc2nn[nH]n2)cc1	APOBEC3A inh 56.2 | A3A conf inactive | UDG ctr A3A inactive
O=C(CSc1nc2c(sc3ccccc32)c(=O)n1CCO)NCc1ccco1	none
CCN1CCN(Cc2ccc(NC(=O)c3cc(NC(=O)c4cc(C)on4)cc(OC)c3)cc2C(F)(F)F)CC1	none
